Experimental data from BindingDB's records for doi:10.1021/acs.jmedchem.9b01421 (2019).

Experiments:
[1] = Inhibition of capsid in HBV infected in human HepG.2.2.15 cells assessed as reduction of HBV DNA incubated for 5 days by quantitative PCR analysis
[2] = biological target: Capsid protein (Hepatitis B virus, UniProt Q03732); assay: Inhibition of capsid in HBV infected in human HepG.2.2.15 cells assessed as reduction of HBV DNA incubated for 5 days by quantitative PCR analysis
How it was run: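 HepG2.2.15 cells (HepG2-derived, stably carrying the HBV genome; kept in DMEM-F12 with 10% FBS, penicillin/streptomycin, 0.5 mg/mL G418) seeded at 3 × 10^4 cells/well and incubated overnight at 37 °C. Compounds were serially half-log diluted in DMSO and added in medium at 0.5% final DMSO. HBV DNA was extracted and quantified by qPCR.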

Chain of Capsid protein (Q03732 whole entry): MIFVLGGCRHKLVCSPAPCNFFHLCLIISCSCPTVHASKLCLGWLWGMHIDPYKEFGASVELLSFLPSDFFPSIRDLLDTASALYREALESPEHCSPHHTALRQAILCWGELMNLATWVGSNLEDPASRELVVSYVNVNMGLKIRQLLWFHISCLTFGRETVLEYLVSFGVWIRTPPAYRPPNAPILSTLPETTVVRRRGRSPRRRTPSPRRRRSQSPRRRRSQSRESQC

Compound | EC50 [1] [nM] | EC50 [2] [nM]
CCOC(=O)C1=C(CN2CCOC[C@H]2C(=O)O)NC(c2nccs2)=N[C@H]1c1ccc(Br)c(F)c1 | 3 | 
CCOC(=O)C1=C(CN2CCOC[C@H]2C(=O)O)NC(c2nccs2)=N[C@H]1c1ccc(C)c(F)c1 |  | 5
COC(=O)C1=C(CN2CC(F)(F)C[C@H]2C(=O)O)NC(c2nccs2)=N[C@H]1c1ccc(F)c(F)c1 |  | 22
CCOC(=O)C1=C(CN2CCOC[C@H]2C(=O)O)NC(c2nccs2)=N[C@H]1c1ccc(Cl)c(F)c1 |  | 2
CCOC(=O)C1=C(CN2CCOC[C@H]2C(=O)O)NC(c2nccs2)=N[C@H]1c1ccc(F)c(Cl)c1 | > 1000 | 
CCOC(=O)C1=C(CN2CCOC[C@H]2C(=O)O)NC(c2nccs2)=N[C@H]1c1ccc(F)cc1F |  | 14
CCOC(=O)C1=C(CN2CC(F)(F)C[C@H]2C(=O)O)NC(c2nccs2)=N[C@H]1c1ccc(F)cc1Cl |  | 10
COC(=O)C1=C(CN2CCOC[C@H]2C(=O)O)NC(c2nccs2)=N[C@H]1c1ccc(C)c(F)c1 | 28 | 
COC(=O)C1=C(CN2CC(F)(F)C[C@H]2C(=O)O)NC(c2nccs2)=N[C@H]1c1ccc(F)cc1Cl |  | 3
CCOC(=O)C1=C(CN2CCOC[C@H]2C(=O)O)NC(c2nccs2)=N[C@H]1c1ccc(F)c(F)c1F |  | 5
CCOC(=O)C1=C(CN2CCOC[C@H]2C(=O)O)NC(c2nccs2)=N[C@H]1c1ccc(F)cc1Cl | 2 | 
COC(=O)C1=C(CN2CCOC[C@H]2C(=O)O)NC(c2nccs2)=N[C@H]1c1ccc(Cl)c(F)c1 | 10 | 
CCOC(=O)C1=C(CN2CCOC[C@H]2C(=O)O)NC(c2nccs2)=N[C@H]1c1cccc(F)c1 |  | 15
CCOC(=O)C1=C(CN2CCOC[C@H]2C(=O)O)NC(c2nccs2)=N[C@H]1c1ccc(F)c(C#N)c1 | > 1000 | 
CCOC(=O)C1=C(CN2CCOC[C@H]2C(=O)O)NC(c2nccs2)=N[C@H]1c1ccc(F)c(Br)c1 | > 1000 | 
COC(=O)C1=C(CN2CCOC[C@H]2C(=O)O)NC(c2nccs2)=N[C@H]1c1ccc(F)c(F)c1 | 46 | 
COC(=O)C1=C(CN2CCOC[C@H]2C(=O)O)NC(c2nccs2)=N[C@H]1c1ccc(Br)c(F)c1 |  | 10
CCOC(=O)C1=C(CN2CCOC[C@H]2C(=O)O)NC(c2nccs2)=N[C@H]1c1cc(F)c(F)c(F)c1 |  | 18
CCOC(=O)C1=C(CN2CCOC[C@H]2C(=O)O)NC(c2nccs2)=N[C@H]1c1ccc(F)cc1 |  | 15
CCOC(=O)C1=C(CN2CCOC[C@H]2C(=O)O)NC(c2nccs2)=N[C@H]1c1ccc(F)c(F)c1 | 11 | 
